ChEMBL document CHEMBL1150164, “New cytotoxic xenia diterpenoids from the Formosan soft coral Xenia umbellata” (2002)
In brackets after ≈: the same amount, converted by molar mass.

Tests used:
Assay type in all cases: functional
Settings in all cases: read-out: ED50 (the source's name)
A549 = assay: Cytotoxicity against human A549 cells
Outline: (§1)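 In vitro cytotoxicity against cultured human tumour cell lines: A549 (lung adenocarcinoma) and HT-29 (colon adenocarcinoma), both obtained from a cell-line collection.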

HT-29 = assay: Cytotoxicity against human HT-29 cells; outline: as §1
P388 = assay: Cytotoxicity against mouse P388 cells
Outline: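 Murine P-388 lymphocytic leukaemia cells, supplied by an academic laboratory, were exposed to compounds in culture and cytotoxicity was measured in vitro.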

Row | SMILES | EC50 (A549) [µg/mL] | EC50 (HT-29) [µg/mL] | EC50 (P388) [µg/mL]
1 | C=C1CC[C@@H]2O[C@@]2(C)CC[C@H]2[C@H]1C(=O)O[C@@]2(/C=C/C=C(C)C)CO | 18.8 (≈ 56.6 µM) | 5.33 (≈ 16 µM) | 3.66 (≈ 11 µM)
2 | C=C1CC/C=C(\C)CC[C@@H]2/C(=C\CC3OC3(C)C)COC(=O)[C@@H]12 (stereo partly specified) | 11.2 (≈ 35.4 µM) | 21.1 (≈ 66.7 µM) | 2.87 (≈ 9.07 µM)
3 | C=C1CC[C@@H]2/C(=C\C=C\C(C)(C)O)COC(=O)[C@H]2C(=C)CCC1OO (stereo partly specified) | 4.77 (≈ 13.7 µM) | 8.31 (≈ 23.8 µM) | 0.04 (≈ 0.115 µM)
4 | C=C1CC/C=C(\C)CC[C@@H]2/C(=C\C=C\C(C)(C)O)CO[C@H](O)[C@@H]12 | 4.85 (≈ 15.2 µM) | 12.9 (≈ 40.5 µM) | 3.45 (≈ 10.8 µM)
5 | C=C1CC[C@@H]2O[C@@]2(C)CC[C@@H]2/C(=C\CC3OC3(C)C)COC(=O)[C@@H]12 (stereo partly specified) | 11.6 (≈ 34.9 µM) | 7.77 (≈ 23.4 µM) | 3.35 (≈ 10.1 µM)
6 | C=C1CC/C=C(\C)CC[C@@H]2/C(=C\C=C\C(C)(C)O)[C@@H](OC)O[C@H](OC)[C@@H]12 [XENIBECIN] | 13.4 (≈ 37 µM) | 12.5 (≈ 34.5 µM) | 3.96 (≈ 10.9 µM)
7 | C=C1CC[C@@H]2O[C@@]2(C)CC[C@H](/C(=C\CC2OC2(C)C)COC(C)=O)[C@H]1C(=O)OC (stereo partly specified) [XENITACIN] | 3.26 (≈ 8.02 µM) | 1.12 (≈ 2.76 µM) | 1.09 (≈ 2.68 µM)
